Measurements as given in ChEMBL document CHEMBL1147108, “Comparison of disk diffusion and agar dilution methods for erythromycin and ciprofloxacin susceptibility testing of Campylobacter jejuni subsp. jejuni” (2007).
≈ marks a conversion by molar mass, not a printed value.

How the values were obtained:
Format in all cases: functional
[1] = tested on: Campylobacter jejuni; experiment: Antibacterial activity against susceptible Campylobacter jejuni isolates by disk diffusion test; details: for MIC: Campylobacter jejuni
Outline: (§1)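 Isolate suspensions were made in Mueller-Hinton broth to 0.5 McFarland and spread on Mueller-Hinton agar with 5% sheep blood. Disks used were erythromycin 15 μg and ciprofloxacin 5 μg. Plates were held at 37°C for 48 h, and inhibition zone diameters were measured with slipping calipers; 6 mm means no zone.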

[2] = tested on: Campylobacter jejuni; experiment: Antibacterial activity against susceptible Campylobacter jejuni isolates by agar dilution test
Outline: (§2)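 Agar dilution MICs of clinical C. jejuni isolates, run at 37°C following CLSI recommendations; C. jejuni ATCC 33560 served as control strain.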

[3] = tested on: Campylobacter jejuni; experiment: Antimicrobial activity against ciprofloxacin-resistant Campylobacter jejuni isolates by disk diffusion test; outline: as §1
[4] = tested on: Campylobacter jejuni; experiment: Antimicrobial activity against ciprofloxacin-resistant Campylobacter jejuni isolate by agar dilution test; outline: as §2
[5] = tested on: Campylobacter jejuni; experiment: Antibacterial activity against erythromycin-resistant Campylobacter jejuni isolates by disk diffusion test; outline: as §1
[6] = tested on: Campylobacter jejuni; experiment: Antibacterial activity against erythromycin-resistant Campylobacter jejuni isolates by agar dilution test; outline: as §2

Row | SMILES | inhibition zone (IZ) [1] [mm] | MIC [1] [mg/L] | MIC [2] [mg/L] | inhibition zone (IZ) [3] [mm] | MIC ([3]; Campylobacter jejuni) [mg/L] | MIC [4] [mg/L] | inhibition zone (IZ) [5] [mm] | MIC ([5]; Campylobacter jejuni) [mg/L] | MIC [6] [mg/L]
1 | O=C(O)c1cn(C2CC2)c2cc(N3CCNCC3)c(F)cc2c1=O [CIPROFLOXACIN] | 21 | 0.06 (≈ 0.181 µM) | 0.06 (≈ 0.181 µM) | 6 | 4 (≈ 12.1 µM) | 4 (≈ 12.1 µM) |  |  | 
2 | CC[C@H]1OC(=O)[C@H](C)[C@@H](O[C@H]2C[C@@](C)(OC)[C@@H](O)[C@H](C)O2)[C@H](C)[C@@H](O[C@@H]2O[C@H](C)C[C@H](N(C)C)[C@H]2O)[C@](C)(O)C[C@@H](C)C(=O)[C@H](C)[C@@H](O)[C@]1(C)O [ERYTHROMYCIN] | 17.5 | 0.06 (≈ 0.0818 µM) | 0.06 (≈ 0.0818 µM) |  |  |  | 6 | ≥ 256 | ≥ 256
